Published values pooled from the literature.
Lines come from different studies, so protocols differ.
Target: Cyclin-dependent kinase 16 (CDK16, Homo sapiens, UniProt Q00536)

CNCc1ccccc1-c1csc([C@H](C)Nc2nc(C)nc3cc(OC)c(OC)cc23)c1 — remaining binding (cell-free assay; competition with immobilised ligand; 1 µM): 83%
CN(C)c1nccc(-c2cnn3ncccc23)n1 — remaining binding (binding; 1 µM): 100%
CS(=O)(=O)NCC[C@H](NC(=O)c1cncc2c1cnn2-c1ccc(F)cc1)c1ccnc(S(C)(=O)=O)c1 — remaining binding (cell-free assay; competition with immobilised ligand; 1 µM): 100%
O=C(c1ccc(Nc2ncc(Cl)c(-c3cc4ccccc4s3)n2)cc1)N1CCC(N2CCCC2)CC1 — remaining binding (binding; competition with immobilised ligand; 1 µM): 0.7%
CN(C)c1nccc(-c2cnc3ncccn23)n1 — remaining binding (binding; 1 µM): 73%
O=C(Nc1ccc(Oc2ccc(F)cc2)cc1)N1CCc2ncccc2[C@H]1c1ccc(F)cc1 — remaining binding (cell-free assay; competition with immobilised ligand; 1 µM): 65%
C[C@@H](c1ccc(-n2cnc3c(N)ncnc32)cc1)N1CCc2nn(C)c(Cc3ccccc3)c2C1=O — remaining binding (binding; competition with immobilised ligand; 0.1 µM): 67%
O=C(NCCCN1CCOCC1)c1ccc(Nc2nccc(-c3cc4ccccc4s3)n2)cc1 — remaining binding (binding; competition with immobilised ligand; 1 µM): 75%
CC(C)(C)c1ccc(-c2nc(CBr)nn2-c2cccc(O)c2)cc1 — remaining binding (cell-free assay; competition with immobilised ligand; 10 µM): 69%
O=C(NC[C@@H]1[C@H]2CN(C(=O)OCc3cc(C(F)(F)F)cc(C(F)(F)F)c3)C[C@@H]12)c1ccc2[nH]nnc2c1 — remaining binding (cell-free assay; competition with immobilised ligand; 1 µM): 100%
FC(F)(F)Oc1cccc(-c2cnc3ccc(-c4ccncc4)nn23)c1 — remaining binding (cell-free assay; competition with immobilised ligand; 5 µM): 53%
COc1cnc(Nc2cccc(S(N)(=O)=O)c2)nc1N1CCN(c2ccccc2)CC1 — remaining binding (binding; competition with immobilised ligand; 1 µM): 79%
COc1ncc2cc3ccccc3nc2c1C#N — remaining binding (cell-free assay; competition with immobilised ligand; 5 µM): 97%
CN(CCCC(F)(F)F)c1nccc(-c2cnn3ncccc23)n1 — remaining binding (binding; 1 µM): 100%
Cc1nc(N2CC[C@@H](O)C2)ncc1-c1cc(C(F)(F)F)cc2[nH]ncc12 — remaining binding (binding; competition with immobilised ligand; 1 µM): 75%
N[C@@H]1CCN(c2nccc(-c3cnn4ncccc34)n2)C1 — remaining binding (binding; 1 µM): 95%
Cc1cnc(Nc2ccc(C(=O)N3CCC(N4CCCC4)CC3)cc2)nc1-c1cc2ccccc2s1 — remaining binding (binding; competition with immobilised ligand; 1 µM): 3.9%
COc1ccnn2ncc(-c3ccnc(N(C)C)n3)c12 — remaining binding (binding; 1 µM): 100%
Nc1ncc2c(n1)-c1c([nH]c3ccc(C#CC4CC4)cc13)CCCC2 — remaining binding (binding; competition with immobilised ligand; 1 µM): 100%
O=C(O)[C@@H]1[C@@H](Cn2nnc3ccccc3c2=O)CC[C@H]1C(=O)c1ccc(OCCC2CCOCC2)cc1 — remaining binding (cell-free assay; competition with immobilised ligand; 1 µM): 100%
O=C(NCC1CCOCC1)c1n[nH]cc1NC(=O)c1c(F)cccc1F — remaining binding (binding; competition with immobilised ligand; 1 µM): 57%
CN(C)c1ncc(F)c(-c2cnn3ncccc23)n1 — remaining binding (binding; 1 µM): 96%
CN(c1ccnc(CNc2nc(Nc3ccc4c(c3)CC(=O)N4)ncc2C(F)(F)F)n1)S(C)(=O)=O — remaining binding (cell-free assay; competition with immobilised ligand; 1 µM): 82%
F[C@@H]1CCN(c2nccc(-c3cnn4ncccc34)n2)C1 — remaining binding (binding; 1 µM): 100%
C[C@@H]1CN(c2ccc3ncc(-c4ccc5[nH]nc(C6CC6)c5c4)n3n2)C[C@H](C)O1 — remaining binding (binding; competition with immobilised ligand; 0.5 µM): 100%
